Rows were chosen to be rich in hits. Some 3% of all compounds tested hit in one or more screens of this group.
Hsp70 act: switches on Hsp70 transcription; activation, % at 10 µM; HeLa Hsp70 promoter luciferase reporter, luminescence; scaled: vehicle 0, proteasome-inhibitor control 100%; 0.04% of 200,000 active;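 active = activation above the mean across all tested compounds plus 3 SD, cutoff set per campaign, cut at about 5.5% in these data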;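 note: 100% = MG132 at 30 µM as the positive control and 0% = DMSO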
Wee1 stabilizer: inhibitors of human Wee1 degradation; reporter increase, % at 5 µM; 1.2% of 220,000 active; HeLa Luc-Wee1K328M stability, luciferase luminescence; 100% = proteasome inhibitor MG132 effect; P30291;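 active = activation above the mean of all tested compounds plus 3 SD, set per screening run, cut at about 8.8% in these data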;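 note: cells exposed to compound for 20 h before luminescence read; 0% = DMSO alone and 100% = MG132 at 30 µM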
Target sequence (P30291 whole entry K328M): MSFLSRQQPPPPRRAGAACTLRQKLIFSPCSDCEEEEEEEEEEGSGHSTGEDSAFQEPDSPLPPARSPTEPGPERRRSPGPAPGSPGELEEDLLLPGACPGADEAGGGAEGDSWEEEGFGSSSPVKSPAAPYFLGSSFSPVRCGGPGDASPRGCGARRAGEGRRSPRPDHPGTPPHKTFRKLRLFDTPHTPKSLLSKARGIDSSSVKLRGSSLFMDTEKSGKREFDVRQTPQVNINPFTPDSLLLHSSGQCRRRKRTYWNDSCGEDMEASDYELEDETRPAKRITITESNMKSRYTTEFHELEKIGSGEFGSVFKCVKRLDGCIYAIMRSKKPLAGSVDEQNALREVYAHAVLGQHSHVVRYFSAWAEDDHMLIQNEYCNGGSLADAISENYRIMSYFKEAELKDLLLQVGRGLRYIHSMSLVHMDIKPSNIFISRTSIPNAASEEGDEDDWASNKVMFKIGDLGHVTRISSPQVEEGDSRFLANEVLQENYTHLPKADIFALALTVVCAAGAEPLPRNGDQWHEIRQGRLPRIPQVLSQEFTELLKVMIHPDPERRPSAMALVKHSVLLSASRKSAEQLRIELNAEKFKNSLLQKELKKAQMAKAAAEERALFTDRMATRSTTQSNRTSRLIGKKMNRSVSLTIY
NPY-Y1 PAM-ag: human NPY-Y1 potentiation or agonism, primary screen; P25929; NPY-Y1 expressing cells, potentiator/agonist activation; activation, % at 3.6 µM; 0.37% of 220,000 active; AID 1304; in the data active = activation above about 33%, passing the limit was not always enough;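 note: cells stimulated with NPY at EC10 then isoproterenol at EC100; 0% = low agonist plus stimulus and 100% = saturating agonist plus stimulus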
NPY2 pot ag: potentiators or agonists of human neuropeptide Y receptor Y2; 0.45% of 220,000 active; cells expressing NPY-Y2, potentiator/agonist read-out; P49146; AID 1359; activation, % at 3.6 µM; in the data active = activation above about 27%;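 note: cells stimulated with NPY near EC25 plus isoproterenol at EC100; 0% = vehicle plus submaximal agonist and 100% = vehicle plus saturating agonist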
NPY-Y1 antag: NPY-Y1 (human) receptor antagonism. P25929. HEK293-CNG Y1 cells, membrane potential fluorescence; NPY at EC95, then isoproterenol. inhibition, % at 3.6 µM. 1% of 200,000 active;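 active = inhibition above the campaign mean inhibition of all tested compounds plus 3 SD, cut at about 20% in these data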;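 note: 0% = DMSO wells given NPY plus isoproterenol and 100% = isoproterenol alone without NPY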
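Material: HEK293 Y1/CNG channel cell line | Also added: NPY (25 nM), isoproterenol (1 µM), Ro 20-1724 (25 µM) | Compound: One concentration, 3.6 µM, in 0.4% DMSO | Schedule: 3 h dye uptake, 1 h room-temperature compound, 45 min post-isoproterenol | Signal: Membrane-potential fluorescent dye readout | Read-out: % inhibition of NPY effect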
NPY Y2 blocker: NPY-Y2 (human) receptor antagonism. 0.99% of 140,000 active. inhibition, % at 2.7 µM. P49146. AID 793. NPY-Y2 expressing cells, antagonist mode; in the data active = inhibition above about 17%;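 note: 0% = vehicle with agonist challenge and 100% = reference antagonist with challenge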
* = called active by the depositor; . = no result shown.

SMILES	Hsp70 act	Wee1 stabilizer	NPY-Y1 PAM-ag	NPY2 pot ag	NPY-Y1 antag	NPY Y2 blocker
O=S(=O)(c1ccc(F)cc1)N1CCCN(c2nccc(C(F)(F)F)n2)CC1	.	9.5*	4	-12	.	.
COc1ccc(OCC(=O)Nc2ccc3c(c2)nc(CCN2CCOCC2)n3C)cc1	0	9.1*	0	9	-1	-3
O=c1c2sc(-c3ccccc3)cc2nc2n1CCCCC2	.	9.9*	20	-6	.	.
COc1ccc(OC)c(NC(=O)CNC(=O)c2ccc([N+](=O)[O-])cc2)c1	0	0	-12	-10	-2	.
C=CCc1ccccc1OCC(O)CN(C(C)C)C(C)C (stereo not given)	0	2	103*	97*	-18	5
CCN(C(=O)COc1cc(=O)n(CC)c2ccccc12)c1cc(Cl)ccc1OC	0	-3	-15	-25	23*	17*
CC(C)(C)NCC(O)COc1ccccc1C(=O)CCc1ccccc1 (stereo not given)	0	2	103*	102*	-16	10
CCS(=O)(=O)N1Cc2ccccc2CC1C(=O)Nc1cccc(C)c1 (stereo not given)	0	9.9*	-15	-4	1	.
Cc1cccc(C)c1OCC(O)Cn1c2ccccc2c2ccccc21 (stereo not given)	0	-1	-4	-4	7	-3
COc1cccc(N(CC(=O)NCCSc2ccc(Cl)cc2)S(C)(=O)=O)c1	0	1	-5	-20	-5	2
COc1ccc(NS(=O)(=O)c2cc(OC)ccc2NC(=O)c2cc(C)oc2C)cc1	-1	6	25	24	20*	5
O=C(c1cc(-c2cccs2)on1)N1CCN(C(c2ccccc2)c2ccccc2)CC1	0	-3	-5	1	3	1
C=CCc1ccc(OCCOCCNCCCC)c(OC)c1	0	0	-14	-5	1	3
CCOC(=O)C1(Cc2ccccc2Cl)CCN(Cc2csc(C(C)=O)c2)CC1	0	-2	0	-13	14	.
CCOC(=O)Cn1c(=O)oc2cc(S(=O)(=O)Nc3cccc(C)c3)ccc21	0	0	32*	43*	-6	-4
N/C(=N\NC(=O)c1sccc1OCc1ccc(Cl)cc1Cl)c1ccccn1	0	1	-33	-11	11	.
CC1CCCCC1NC(=O)COC(=O)c1ccccc1NC(=O)c1ccco1 (stereo not given)	0	-1	-32	-8	30*	19*
N=c1n(CCN2CCCC2)c2ccccc2n1CC(O)c1ccco1 (stereo not given)	0	1	-10	-4	5	4
COc1ccc2c(c1)N(C(=O)CSc1n[nH]c(C)n1)C(C)(C)C=C2C	0	-1	-5	-4	-3	2
CN(Cc1ccccc1)C(=O)CSc1nc2cc(C(=O)N3CCC(C(N)=O)CC3)ccc2c(=O)n1-c1ccccc1	.	5	2	-3	.	.
CCC(C)(C(=O)NC1CCCCC1)N(Cc1ccco1)C(=O)c1ccc2c(c1)OCO2 (stereo not given)	0	1	-11	-18	49*	43*
COc1ccc(NC(=O)c2onc(C)c2Cl)cc1OC	0	0	0	-9	5	2
Cc1ccc(NC2=C/C(=N\S(=O)(=O)c3cccs3)c3ccccc3C2=O)c(C)c1	0	0	48*	62*	-15	-9
Oc1ccc(-c2nccc(-c3cccs3)n2)cc1	0	1	7	-12	2	0
COC(=O)C1CCN(S(=O)(=O)Cc2ccccc2)CC1	0	-2	1	-10	1	-3
SMILES	Hsp70 act	Wee1 stabilizer	NPY-Y1 PAM-ag	NPY2 pot ag	NPY-Y1 antag	NPY Y2 blocker
CSc1ccc(NC(=O)c2cccnc2)cc1C#N	0	8.8*	-9	1	0	.
COc1ccccc1/C=N/NC(=O)c1ccc(Cn2nc([N+](=O)[O-])cc2C)cc1	0	-3	16	4	-4	-1
CCOc1ccc(N2C(=O)C(CC(=O)Nc3ccccc3)N(Cc3ccccn3)C2=S)cc1 (stereo not given)	0	4	23	14	-10	.
Cc1ccccc1C(=O)N1CCN(c2ccc(NC(=O)c3ccc4c(c3)OCO4)cc2)CC1	0	2	45*	56*	-7	.
Cc1ccc(S(=O)(=O)N2CCC(C(=O)Nc3nnc(-c4ccco4)s3)CC2)cc1	0	1	44*	52*	-8	0
C=CCc1ccccc1OCC(O)CN1CCN(c2ccc(OC)cc2)CC1 (stereo not given)	0	1	91*	80*	-15	4
O=C(COc1ccccc1)Nc1nccs1	0	9.6*	-22	-17	-5	0
O=C(COC(=O)C1CCN(S(=O)(=O)c2cccc3cccnc23)CC1)c1ccccc1	0	-1	-5	-8	-3	6
CC(C)n1c(=S)[nH]c2cc(Cl)ccc21	.	11*	-4	-1	.	.
COc1ccc2cc(C3C(C#N)=C(N)OC(C)=C3C(C)=O)c(Cl)nc2c1 (stereo not given)	0	9.0*	0	0	-2	.
COc1ccccc1NC(=S)NC(=O)c1ccc(-c2ccc(Cl)cc2)o1	0	14*	9	-7	12	3
COCC(C)NC(=O)CCc1nnc(C2(c3ccc(Cl)cc3)CCC2)o1 (stereo not given)	0	8.9*	-13	-16	-1	.
C=CCC(C#Cc1ccc(C)cc1)N(CC)CC (stereo not given)	0	1	-17	-2	0	3
CC1(C)CC(CC(=O)Nc2ccc([N+](=O)[O-])cc2)C(=O)O1 (stereo not given)	0	4	-16	-13	-7	0
O=C(C1CCCN1S(=O)(=O)c1ccc(Cl)cc1)N1CCOCC1 (stereo not given)	0	-2	-1	11	2	2
Cc1ccc(-c2noc(CSc3nnc(Cc4ccccc4)n3-c3ccc(Cl)cc3)n2)cc1	0	-3	-37	-35	21*	25*
CC(NC(=S)Nc1ccccc1Cl)C(c1ccccc1)N1CCOCC1 (stereo not given)	0	9.2*	0	-1	0	-1
O=C(NN=C1C2CC3CC(C2)CC1C3)c1cccs1	0	9.5*	-7	-7	10	4
COc1ccc(-n2cc(CNC3CCC(O)CC3)c(-c3cccc(F)c3)n2)cc1 (stereo not given)	0	-1	-6	-19	2	.
COc1ccc(C(NC(=O)c2c(F)c(F)c(F)c(F)c2F)c2ccccc2)cc1 (stereo not given)	0	-1	63*	35*	-4	6
COc1ccc(NC(=O)CCCC2CCCCC2)cc1S(=O)(=O)N1CCCCC1	0	-2	-17	-7	29*	18*
Oc1[nH]c(N=C2N=c3ccccc3=N2)c2ccccc12	.	9	-2	-15	.	.
COC(=O)C1=C(C)OC(N)=C(C#N)C1c1cc(OC)c(OCC(N)=O)cc1Cl (stereo not given)	-1	4	1	5	-3	0

Screening results: PubChem, The Scripps Research Institute Molecular Screening Center
